Laboratory results: the EternaBench riboswitch data

Test system: MS2 coat protein
Experiment: apparent Kd, MS2 coat protein; higher = weaker binding; RNA-MaP array; FMN 200 µM where present
Procedure, shortened: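 Binding was read on Illumina sequencing-chip clusters where stalled E. coli RNA polymerase had transcribed each design. A titration of SNAP-549-labelled MS2 coat protein began at 0.7 or 1.5 nM and doubled to 3 µM, once without ligand and once with constant ligand, in 100 mM Tris-HCl pH 7.5, 80 mM KCl, 4 mM MgCl2, BSA, DTT, yeast tRNA and Tween-20. The apparent Kd is the median of filtered per-cluster binding-curve fits, based on green signal normalised to red-channel RNA signal and control-cluster median Fmax.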

[1] = designed as: OFF switch for flavin mononucleotide, no ligand
[2] = ligand present: flavin mononucleotide, designed as: OFF switch for flavin mononucleotide
[3] = designed as: ON switch for flavin mononucleotide, no ligand
[4] = ligand present: flavin mononucleotide, designed as: ON switch for flavin mononucleotide

| Sequence | apparent Kd [1] [nM] | apparent Kd [2] [nM] | apparent Kd [3] [nM] | apparent Kd [4] [nM] |
| --- | --- | --- | --- | --- |
| GUGACGAAUGUAGGAUAUGCUGAGGAAUACUCAGCAGAAGGACAUGAGGAUCACCCAUGUCAUCCUUAUAAUGAAUAACGUCAC | 13.8 | 18.3 | – | – |
| UUAUACGUUGAGGAUAUGCGACUGUUUUAAGUUGUAGAAGGCGAUACAUGAGGAUCACCCAUGUUUAUGGGCAU | 240 | 327 | – | – |
| GUUACCGUAGGAUAUACAUGAGGAUCACCCAUGUACUCAGUCGAUGGAUAAGAGUACUGUAGAAGGGCGCCGGC | 140 | 150 | – | – |
| UACAUGAGGAUCACCCAUGUUUUGUCGUGUAUGGUAUUUAUCUAGGAUAUCAAUUGUUUUAUUUAUGAGAAGGAGAAUAUUAAU | 39.3 | 35.8 | – | – |
| AUGGUGCAGGUACAGGAUAUGUUGCUCGUAACAUGAGGAUCACCCAUGUACCUAUGAGAUUAAAUGCAGAAGGGUGCACACCAAA | – | – | 538 | 20.6 |
| GCUCAGUAAGGAUAUUAAUGGCACUGUUAUUCAGCGCCAGCUGAGAAGGUACAUGAGGAUCACCCAUGUGGUGA | 228 | 135 | – | – |
| GUUAGUUAAGGAUAUACAGGGAGCCGCGGCGUCUCGCCGCAACAUGAGGAUCACCCAUGUAGAAGGUGGCCAUU | 150 | 119 | – | – |
| CUUCAGUCAGGAUAUCUGCACGCUGGUGAGACCGGACGGAAGGAGAAGGGACAUGAGGAUCACCCAUGUAAAGC | 14 | 17.5 | – | – |
| GGUUGGCGAGGAUAUACAUGAGGAUCACCCAUGUGGUCCUGUGGCUGAUCUUGCCUUUGUAGAAGGCGCGAAUC | 25.4 | 103 | – | – |
| GUGUGAUUAAGAGGAUAUAUACAACAUGAGGAUCACCCAUGUACCCGUGUAGUAGAAGGUUUGUUUUUAUAUAAUAAUAUAAUU | – | – | 29.3 | 27.9 |
| UAACCACAUGAGGAUCACCCAUGUGAGGAUAUGUCCAUAUUCGGCAAAUCGGAUAUGGACAGAAGGCACACCGG | 41.6 | 68.7 | – | – |
| CCCACGAAAGUCGAACGAUGUAGGAGAAGGACAAUAACAUGACAUGAGGAUCACCCAUGUGCCAUGUAGGAUAUCCUACAUGGG | 7.86 | 7.78 | – | – |
| GGUGGACAUGAGGAUCACCCAUGUGAGGAUAUCGGCUGGUACGUGUUGGCUGGCAUCUCGAGAAGGCACAUAGG | 166 | 49.3 | – | – |
| AUGUUGAGCAGUGUAUUAAGAUCACAUGAGGAUCACCCAUGUAGAAGGCACGAGCUGAUCGCUCGUGAGGAUAUGCAUCACUGC | 7.12 | 29.2 | – | – |
| AAAAUUUAUUGAGGAUAUUCAUACACUGUAUACGGAGAAGGCAAACAAUCAUGAGGACAUGAGGAUCACCCAUGUUGUGACCAU | – | – | 18.5 | 12.2 |
| UUUUUGUCAGGAUAUCGUUAAUUUAAUUGUUUGUAUUAGUUCGAGAAGGGACAUGAGGAUCACCCAUGUUUUUU | 23.9 | 39.6 | – | – |
| GAGUUGAACGAGAAGGCCACUACAUGAGGAUCACCCAUGUCGUAGAGUAUUGGAGGAUAUCGAUAGGCGUCUCAUGAGGACAUA | 25.1 | 13.4 | – | – |
| GCGCAAAGAUUAUUAUGAAUAAACAUGAGGAUCACCCAUGUAUAGGAUAUCGACUCGAAUAGAGUCGAGAAGGAUACAUAGCGC | 22.5 | 97.1 | – | – |
| CGCUAGGAUGGGUCUAAUGGACCACAGGAUAUGCUUGUACAUGAGGAUCACCCAUGUAAUAUUGUGCAGAAGGGUGGAUUCGCG | – | – | 76 | 10.9 |

| Sequence | apparent Kd [1] [nM] | apparent Kd [2] [nM] | apparent Kd [3] [nM] | apparent Kd [4] [nM] |
| --- | --- | --- | --- | --- |
| UUAGAGGAUUAAGGAUAUGCAGAGAGAUCAUGCGCGUCGCGCACAUGAGGAUCACCCAUGUAAGAGCAGAAGGUAACUAUGAUC | 19.9 | 18.4 | – | – |
| UUUUAACAUGAGGAUCACCCAUGUGAGGAUAUCGAAAUUUAUAUUAAUAUUUAUAUAUCGAGAAGGCACAUUUU | 113 | 97.8 | – | – |
| AGGAGACAUGAGGAUCACCCAUGUGCACGUGGACGAGGAUAUGCUAGUAGAAGAUAGAAUGCAGAAGGCGUAAGAA | – | – | 75.7 | 76.8 |
| UGUGUGAGACAGGAUAUGCUGGUUGUGUGGCGGGUAGAAGGGUCUACAUGAGGAUCACCCAUGUGGCCGGUUGG | 22 | 22.8 | – | – |
| AAGUACCGGUGAGGAUAUUUUUAAUAGAACUUUAUGAUAUACAUGAGGAUCACCCAUGUUACUUUAAAGAAGGCAUCGGAUUAA | 18 | 14.8 | – | – |
| UUAUAAAAUAAAGGAUAUUCAUACCGGAAACGGACAUGAGGAUCACCCAUGUGGCGAAAGCCUUGGGAGAAGGUUAAAAUAUAU | – | – | 441 | 317 |
| GAGCGGUGAGCAGGAUAUCCACAUUGCCUCCUACAUGAGGAUCACCCAUGUGGAGAAGGGUUUAUAAGUUCGUGUAUACUCAAU | 10.5 | 10 | – | – |
| GGGUGACAUGAGGAUCACCCAUGUCAGGAUAUGAUACUAUGUACUUCGGUACAUAGUAUCAGAAGGGACAUCAU | 284 | 29.9 | – | – |
| CAGCGAAAGUAGAAGGCAGUACUGUUACAGUACUGAGGAUAUACAUGAGGAUCACCCAUGUAAUAAAGCUGGAAAUAUAUAAUU | 6.41 | 7.33 | – | – |
| AGGGCGAAAUGGCUCUAUGAGAUGAGAAGGGUAGGAGGGUGGAAGUACAUGAGGAUCACCCAUGUACAGGAUAUCAUGCCGAUU | 6.42 | 6.4 | – | – |
| ACGUAUCAUGUAGGAUAUGGCCCAGGAACUUGGUCAGAAGGACAUGAGGAUCACCCAUGUAGAGUAUGUUAGGAUGACGUAUGC | 92.9 | 173 | – | – |
| ACCGUAUGAACAUGAGGAUCACCCAUGUAAACGGAAACGAAUGAGGAUAUCGAUAGCAAAGCUAUCGAGAAGGCAUGGGACGGU | – | – | 64.5 | 26.8 |
| AUUAUUUACAUAGGAUAUUGUUACAUGAGGAUCACCCAUGUUUUCAUGGUAUUAAUAUAUUAUUUCAAGAAGGAUGUAGUUACA | – | – | 37.4 | 20.9 |
| UCUAGACAUGAGGAUCACCCAUGUCGAUAUGGCGCAGGAUAUCGGUACUCAUAGAGUACGCGAGAAGGGUGACUUC | – | – | 343 | 48.4 |
| UAUCUAGGCGAAGGAUAUCCGUCGCGAGAUACUGGAGAAGGUCGCCUUGAUACAUGAGGAUCACCCAUGUGGCGGGUGAACCAA | 37.9 | 16.4 | – | – |
| CUUUCGUUAGCAGGAUAUGGACAGGCCUGUCCGUAUUGAGUCAGUAACAUGAGGAUCACCCAUGUCCAGAAGGGCUCGAAGGGA | 14.1 | 46.6 | – | – |
| UAGUAUAAGGGCAUUAAACAUGAGGAUCACCCAUGUACGAUAGAGGAUAUGCAUUUCAGUUGAGAGUAGAAGGUUAGAGAAUUG | 37.2 | 43.4 | – | – |
| GUGGUCAGACAUGAGGAUCACCCAUGUGGAAUAAAUAAGGAAAAGGAUAUUCAAUAUAGGAUAUAGAAGAAGGUUUGGUUGGUG | – | – | 74.4 | 83.4 |
| GCCAGUUAUGUAGGAUAUGCGCGGCGAGCCUGUGCAGAAGGACAUGAGGAUCACCCAUGUGUUGCGGUCUGAGUACUGAUCGCU | 30 | 221 | – | – |

| Sequence | apparent Kd [1] [nM] | apparent Kd [2] [nM] | apparent Kd [3] [nM] | apparent Kd [4] [nM] |
| --- | --- | --- | --- | --- |
| UUUACGGGAGGAUAUACAUGAGGAUCACCCAUGUAACGGUGUGUAAUAUAUAUUGCGUGUAGAAGGUUUGUGGG | 79.3 | 78.6 | – | – |
| CUCCUCCCGAAGGAUAUCCACGCCAACUUCGUAGGAGAAGGUCGGACAUGAGGAUCACCCAUGUGGCCAUGGUU | 18.5 | 40.3 | – | – |
| UUCAAAUUCGUAGGAUAUGUAUAUAUUUUCUACAUGAGGAUCACCCAUGUUACCAUUUUUUAUUGACAGAAGGACGUAAUCUAA | – | – | 34.6 | 13.8 |
| UUUUACGUUUCGUAGCAGUGUCAUCGAGAAGGCCCUGACAUGAGGAUCACCCAUGUUGUUACAUGGGAGGAUAUCGAUGAUGGG | – | – | 41.3 | 6.93 |
| CUCGAGUGAGGAUAUAUACUUCCAUCAUUUGAGAGAGAAGUAUAGAAGGCACAUGAGGAUCACCCAUGUAUAAA | 47.5 | 69.7 | – | – |
| AUAUUUUUGUAGAAGGUACGUGAUUAGUCAAAGUAAGGAUAUACUGACAUGAGGAUCACCCAUGUUUUAAUAGUUAACAGUUCU | – | – | 12.9 | 8.01 |
| ACUAUACGAGGAUAUACUGUCAGUACUCAGACAUAAAUAUGACAUGAGGAUCACCCAUGUAGAAGGCGUUUACU | 29 | 39 | – | – |
| GUCAGUUCGUGAGGAUAUACAACACUGCUUCGGCAGUGUAUUAAGAUCACAUGAGGAUCACCCAUGUAGAAGGCACGAGCUGAU | 14 | 269 | – | – |
| GCAGUGCGAGGAUAUACAUGAGGAUCACCCAUGUGAGAAUAAGAAGUGAGGAAGAAAAGUAGAAGGCGCGUUGG | 52.4 | 155 | – | – |
| GAUCCUUCUGUUAGGAUAUGCUACGGGCUUCCGCAGCAGAAGGAACAUGAGGAUCACCCAUGUCAAAUAAAAUC | 37.1 | 168 | – | – |
| UGAUGACCUGUACCUAGUUGGUGACAUGAGGAUCACCCAUGUCAGGAUAUCGGGUUUGAAAACAACGAGAAGGGACAACGGGCG | 12.6 | 13 | – | – |
| CGGUACUGAGGAUAUACAUGAGGAUCACCCAUGUGUUCCAGCUAGCGUACUGGCAUUUGUAGAAGGCGGUGCUG | 16.8 | 48 | – | – |
| GGGAUGCUAGGAUAUACAUCGGGCUCCAGGAUGUUCCGGGAACAUGAGGAUCACCCAUGUAGAAGGAGCGUAUG | 80.4 | 50.6 | – | – |
| AAGUAGGUAGGAUAUACAUGGAUAUACAUUCAUGUGGACCUACAUGAGGAUCACCCAUGUAGAAGGACCUACAA | 34.8 | 64.2 | – | – |
| GAAAAUACAUGAGGAUCACCCAUGUAGGAUAUCGCUAUUGUAAUCAUGUUACAUGAUUACAAUAGCGAGAAGGACGUGAGAAAG | 24.7 | 22.3 | – | – |
| GAUACACAUGAGGAUCACCCAUGUUAGGAUAUUAGCGGGAAAGCUGUCAGACAGUCGAUGAGAAGGAACAGGAG | 32.5 | 31.6 | – | – |
| AAUAUAAAGAGCUGGCUCCAAAUAACAUGAGGAUCACCCAUGUAGGAUAUCAGCACGAUAAGUGCUGAGAAGGACAUCCAGCUC | 15 | 15.6 | – | – |
| ACUUACUGAGGAUAUACAUAGAUUUACAUGAGGAUCACCCAUGUUCCUCUAUGUAUAUAUGUAGAAGGCAGAAGGU | 24.6 | 77.8 | – | – |
